Data as given in ChEMBL document CHEMBL1136716, “Tripeptide probes for tripeptidyl protease I production via gene transfer” (J Med Chem, 2003).

Tests used:
Assay type in all cases: functional, organism-based
[1] = species: Mus musculus; assay: Tested for Intensity of the Final Reaction Product ofTPP-I Histochemical Staining with compound in the presence of p-anisaldehyde in mouse kidney cell preparations;
In short: (§1)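 Mice were given an anesthetic overdose, then perfused transcardially with 0.9% saline followed by 2% paraformaldehyde in 0.2 M phosphate buffer. Tissues were postfixed 2 h, cryoprotected in 25% sucrose and frozen. Cryostat sections (10 µm) were embedded in 0.5% celloidin and incubated at 37 °C for 4 h in 0.1 M acetate pH 4.5 with 1 mM substrate plus 1 mg/mL of the listed aldehyde. Staining was scored by microscopy on ≥5 sections/animal from ≥3 animals.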

[2] = species: Mus musculus; assay: Tested for Color of the Final Reaction Product ofTPP-I Histochemical Staining with compound in the presence of p-anisaldehyde in mouse kidney cell preparations; yellow-greenautofluorescent color was observed; in short: as §1
[3] = species: Mus musculus; assay: Tested for Intensity of the Final Reaction Product ofTPP-I Histochemical Staining with compound in the presence of p-nitrobenzaldehyde in mouse kidney cell preparations; in short: as §1
[4] = species: Mus musculus; assay: Tested for Color of the Final Reaction Product ofTPP-I Histochemical Staining with compound in the presence of benzaldehyde in mouse kidney cell preparations; yellow-greenautofluorescent color was observed; in short: as §1
[5] = species: Mus musculus; assay: Tested for Color of the Final Reaction Product ofTPP-I Histochemical Staining with compound in the presence of p-nitrobenzaldehyde in mouse kidney cell preparations; yellow-greenautofluorescent color was observed; in short: as §1
[6] = species: Mus musculus; assay: Tested for Intensity of the Final Reaction Product ofTPP-I Histochemical Staining with compound in the presence of benzaldehyde in mouse kidney cell preparations; in short: as §1
[7] = species: Mus musculus; assay: Tested for Color of the Final Reaction Product ofTPP-I Histochemical Staining with compound in the presence of benzaldehyde in mouse kidney cell preparations; yellow-green color was observed; in short: as §1
[8] = species: Mus musculus; assay: Tested for Color of the Final Reaction Product ofTPP-I Histochemical Staining with compound in the presence of p-anisaldehyde in mouse kidney cell preparations; yellow-green color was observed; in short: as §1
[9] = species: Mus musculus; assay: Tested for Intensity of the Final Reaction Product ofTPP-I Histochemical Staining with compound in the presence of p-nitrobenzaldehyde in mouse kidney cell preparations;; in short: as §1
[10] = species: Mus musculus; assay: Tested for Color of the Final Reaction Product ofTPP-I Histochemical Staining with compound in the presence of p-nitrobenzaldehyde in mouse kidney cell preparations; yellow-greencolor was observed; in short: as §1
[11] = species: Mus musculus; assay: Tested for Intensity of the Final Reaction Product ofTPP-I Histochemical Staining with compound in the presence of benzaldehyde in mouse kidney cell preparations;; in short: as §1
[12] = species: Mus musculus; assay: Tested for Color of the Final Reaction Product ofTPP-I Histochemical Staining with compound in the presence of benzaldehyde in mouse kidney cell preparations; brown color was observed; in short: as §1
[13] = species: Mus musculus; assay: Tested for Color of the Final Reaction Product ofTPP-I Histochemical Staining with compound in the presence of p-nitrobenzaldehyde in mouse kidney cell preparations; brown color was observed; in short: as §1

| SMILES | Activity [1] | Activity [2] | Activity [3] | Activity [4] | Activity [5] | Activity [6] | Activity [7] | Activity [8] | Activity [9] | Activity [10] | Activity [11] | Activity [12] | Activity [13] |
| --- | --- | --- | --- | --- | --- | --- | --- | --- | --- | --- | --- | --- | --- |
| C[C@H](NC(=O)[C@@H]1CCCN1C(=O)CN)C(=O)n1nc2cccc3c2c1-c1cccc(Cl)c1C3=O | yellow-greenautofluorescent color was observed | yellow-greenautofluorescent color was observed | yellow-greenautofluorescent color was observed | yellow-greenautofluorescent color was observed | yellow-greenautofluorescent color was observed | yellow-greenautofluorescent color was observed |  |  |  |  |  |  |  |
| CC(NC(=O)[C@H](C)N)C(=O)N[C@@H](Cc1ccccc1)C(=O)NNc1ccc2c(c1)C(=O)c1ccccc1C2=O (stereo partly specified) | yellow-green color was observed |  |  |  |  |  | yellow-green color was observed | yellow-green color was observed | yellow-green color was observed | yellow-green color was observed | yellow-green color was observed |  |  |
| NCC(=O)N1CCC[C@H]1C(=O)N[C@@H](CO)C(=O)NNc1cccc2c1C(=O)c1ccccc1C2=O |  |  | brown color was observed |  |  | brown color was observed |  |  |  |  |  | brown color was observed | brown color was observed |
